ChEMBL document CHEMBL1795311, “Synthesis, antiproliferative activity, and mechanism of action of a series of 2-{[(2E)-3-phenylprop-2-enoyl]amino}benzamides” (Eur J Med Chem, 2011)
pIC50: −log10 of the molar value.

Legend:
MOLT-4 = assay: Growth inhibition of human MOLT4 cells after 48 hrs by SRB assay; type: functional; conditions: MOLT-4, 48 h
Outline: (§1)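 NCI DTP panel cells grown in RPMI 1640 with 5% FBS and 2 mM L-glutamine, preincubated 24 h, then given five concentrations (10-fold or ½-log dilutions from DMSO stock) for 48 h at 37 °C. Cells fixed with TCA, stained with SRB, absorbance read at 515 nm, with time-zero plates as reference.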

RPMI-8226 = assay: Growth inhibition of human RPMI8226 cells after 48 hrs by SRB assay; type: functional; conditions: RPMI-8226, 48 h; outline: as §1
SW-620 = assay: Growth inhibition of human SW620 cells after 48 hrs by SRB assay; type: functional; conditions: SW-620, 48 h
Outline: (§2)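 Run by the NCI Developmental Therapeutics Program: cells in RPMI 1640 with 5% FBS and 2 mM L-glutamine, plated at 5000–40,000 cells/well and grown 24 h before dosing. Drug (DMSO stock) given at five concentrations for 48 h at 37 °C, 5% CO2. Adherent cells fixed with cold TCA, stained with 0.4% SRB and read at 515 nm. GI50, TGI and LC50 taken from the time-zero, control and treated absorbances.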

NCI-H23 = assay: Growth inhibition of human NCI-H23 cells after 48 hrs by SRB assay; type: functional; conditions: NCI-H23, 48 h; outline: as §1
M14 = assay: Growth inhibition of human M14 cells after 48 hrs by SRB assay; type: functional; conditions: M14, 48 h; outline: as §1
786-0 = assay: Growth inhibition of human 786-0 cells after 48 hrs by SRB assay; type: functional; conditions: 786-0, 48 h; outline: as §1
ACHN = assay: Growth inhibition of human ACHN cells after 48 hrs by SRB assay; type: functional; outline: as §1
LOX IMVI = assay: Growth inhibition of human LOXIMVI cells after 48 hrs by SRB assay; type: functional; outline: as §1
HCT-15 = assay: Growth inhibition of human HCT15 cells after 48 hrs by SRB assay; type: functional; conditions: HCT-15, 48 h; outline: as §1
K562 [1] = assay: Growth inhibition of human K562 cells after 48 hrs by trypan blue assay; type: functional, cell-based; conditions: K562, 48 h
HOP-92 = assay: Growth inhibition of human HOP92 cells after 48 hrs by SRB assay; type: functional; conditions: HOP-92, 48 h; outline: as §1
NCI-H226 = assay: Growth inhibition of human NCI-H226 cells after 48 hrs by SRB assay; type: functional; conditions: NCI-H226, 48 h; outline: as §1
K562 [2] = assay: Growth inhibition of human K562 cells after 48 hrs by SRB assay; type: functional; conditions: K562, 48 h; outline: as §1
UACC-257 = assay: Growth inhibition of human UACC257 cells after 48 hrs by SRB assay; type: functional; conditions: UACC-257, 48 h; outline: as §2
HCC 2998 = assay: Growth inhibition of human HCC2998 cells after 48 hrs by SRB assay; type: functional; conditions: HCC 2998, 48 h; outline: as §1
CCRF-CEM = assay: Growth inhibition of human CCRF-CEM cells after 48 hrs by SRB assay; type: functional; outline: as §1
OVCAR-3 = assay: Growth inhibition of human OVCAR3 cells after 48 hrs by SRB assay; type: functional; conditions: OVCAR-3, 48 h; outline: as §1
BT-549 = assay: Growth inhibition of human BT549 cells after 48 hrs by SRB assay; type: functional; conditions: BT-549, 48 h; outline: as §1
HCT-116 = assay: Growth inhibition of human HCT116 cells after 48 hrs by SRB assay; type: functional; conditions: HCT-116, 48 h; outline: as §1
IGROV-1 = assay: Growth inhibition of human IGROV1 cells after 48 hrs by SRB assay; type: functional; conditions: IGROV-1, 48 h; outline: as §1
COLO 205 = assay: Growth inhibition of human COLO205 cells after 48 hrs by SRB assay; type: functional; conditions: COLO 205, 48 h; outline: as §1
SF-268 = assay: Growth inhibition of human SF268 cells after 48 hrs by SRB assay; type: functional; conditions: SF-268, 48 h; outline: as §1
A498 = assay: Growth inhibition of human A498 cells after 48 hrs by SRB assay; type: functional; conditions: A498, 48 h; outline: as §1
K562 [3] = assay: Antiproliferative activity against human K562 cells at 10 uM after 48 hrs by trypan blue assay; type: functional; conditions: K562, 48 h, read-out: GI
SNB-19 = assay: Growth inhibition of human SNB19 cells after 48 hrs by SRB assay; type: functional; conditions: SNB-19, 48 h; outline: as §2
MDA-MB-231 = assay: Growth inhibition of human MDA-MB-231 cells after 48 hrs by SRB assay; type: functional; conditions: MDA-MB-231, 48 h; outline: as §1
HOP-62 = assay: Growth inhibition of human HOP62 cells after 48 hrs by SRB assay; type: functional; conditions: HOP-62, 48 h; outline: as §1
A549 = assay: Growth inhibition of human A549 cells after 48 hrs by SRB assay; type: functional; conditions: A549, 48 h; outline: as §1
EKVX = assay: Growth inhibition of human EKVX cells after 48 hrs by SRB assay; type: functional; outline: as §1
RXF 393 = assay: Growth inhibition of human RXF393 cells after 48 hrs by SRB assay; type: functional; conditions: RXF 393, 48 h; outline: as §1
NCI-H522 = assay: Growth inhibition of human NCI-H522 cells after 48 hrs by SRB assay; type: functional; conditions: NCI-H522, 48 h; outline: as §1
T47D = assay: Growth inhibition of human T47D cells after 48 hrs by SRB assay; type: functional; outline: as §2
U-251 = assay: Growth inhibition of human U251 cells after 48 hrs by SRB assay; type: functional; conditions: U-251, 48 h; outline: as §2
OVCAR-5 = assay: Growth inhibition of human OVCAR5 cells after 48 hrs by SRB assay; type: functional; conditions: OVCAR-5, 48 h; outline: as §1
UACC-62 = assay: Growth inhibition of human UACC62 cells after 48 hrs by SRB assay; type: functional; conditions: UACC-62, 48 h; outline: as §2
SNB-75 = assay: Growth inhibition of human SNB75 cells after 48 hrs by SRB assay; type: functional; conditions: SNB-75, 48 h; outline: as §2
SF-539 = assay: Growth inhibition of human SF539 cells after 48 hrs by SRB assay; type: functional; conditions: SF-539, 48 h; outline: as §1
SN12C = assay: Growth inhibition of human SN12C cells after 48 hrs by SRB assay; type: functional; outline: as §2
SK-MEL-28 = assay: Growth inhibition of human SK-MEL-28 cells after 48 hrs by SRB assay; type: functional; conditions: SK-MEL-28, 48 h; outline: as §2
SK-OV-3 = assay: Growth inhibition of human SKOV3 cells after 48 hrs by SRB assay; type: functional; conditions: SK-OV-3, 48 h; outline: as §2
HT-29 = assay: Growth inhibition of human HT-29 cells after 48 hrs by SRB assay; type: functional; conditions: HT-29, 48 h; outline: as §1
NCI-H460 = assay: Growth inhibition of human NCI-H460 cells after 48 hrs by SRB assay; type: functional; conditions: NCI-H460, 48 h; outline: as §1
SK-MEL-2 = assay: Growth inhibition of human SK-MEL-2 cells after 48 hrs by SRB assay; type: functional; conditions: SK-MEL-2, 48 h; outline: as §2
SK-MEL-5 = assay: Growth inhibition of human SK-MEL-5 cells after 48 hrs by SRB assay; type: functional; conditions: SK-MEL-5, 48 h; outline: as §2
OVCAR-4 = assay: Growth inhibition of human OVCAR4 cells after 48 hrs by SRB assay; type: functional; conditions: OVCAR-4, 48 h; outline: as §1

NC(=O)c1cc(Cl)ccc1NC(=O)/C=C/c1ccccc1
GI50 (MOLT-4): 3.95 µM
GI50 (RPMI-8226): 2.79 µM
GI50 (SW-620): 1.99 µM
GI50 (NCI-H23): 3.37 µM
GI50 (M14): 1.71 µM
GI50 (786-0): 2.32 µM
GI50 (ACHN): 4.75 µM
GI50 (LOX IMVI): 4.33 µM
GI50 (HCT-15): 2.13 µM
pIC50 (K562 [1]): 5.60
GI50 (HOP-92): 2.87 µM
GI50 (NCI-H226): 3 µM
GI50 (K562 [2]): 0.845 µM
GI50 (UACC-257): 15.1 µM
GI50 (HCC 2998): 0.487 µM
GI50 (CCRF-CEM): 2.96 µM
GI50 (OVCAR-3): 1.3 µM
GI50 (BT-549): 3.19 µM
GI50 (HCT-116): 1.98 µM
GI50 (IGROV-1): 3.29 µM
GI50 (COLO 205): 1.68 µM
GI50 (SF-268): 2.9 µM
GI50 (A498): 3.61 µM
inhibition of growth at 10 µM (K562 [3]): 64%
GI50 (SNB-19): 3.18 µM
GI50 (MDA-MB-231): 2.48 µM
GI50 (HOP-62): 3.15 µM
GI50 (A549): 3.77 µM
GI50 (EKVX): 2.83 µM
GI50 (RXF 393): 1.71 µM
GI50 (NCI-H522): 2.08 µM
GI50 (T47D): 3.36 µM
GI50 (U-251): 2.14 µM
GI50 (OVCAR-5): 2.74 µM
GI50 (UACC-62): 2.52 µM
GI50 (SNB-75): 1.84 µM
GI50 (SF-539): 2.05 µM
GI50 (SN12C): 3.96 µM
GI50 (SK-MEL-28): 2.88 µM
GI50 (SK-OV-3): 2.3 µM
GI50 (HT-29): 1.94 µM
GI50 (NCI-H460): 1.76 µM
GI50 (SK-MEL-2): 2.75 µM
GI50 (SK-MEL-5): 0.373 µM
GI50 (OVCAR-4): 2.77 µM

NC(=O)c1cc(I)ccc1NC(=O)/C=C/c1ccccc1
GI50 (MOLT-4): 0.202 µM
GI50 (RPMI-8226): 0.347 µM
GI50 (SW-620): 0.541 µM
GI50 (NCI-H23): 0.84 µM
GI50 (M14): 0.429 µM
GI50 (786-0): 1.43 µM
GI50 (ACHN): 3.7 µM
GI50 (LOX IMVI): 3.75 µM
GI50 (HCT-15): 0.586 µM
pIC50 (K562 [1]): 6.24
GI50 (HOP-92): 21.2 µM
GI50 (NCI-H226): 1.09 µM
GI50 (K562 [2]): 0.92 µM
GI50 (UACC-257): 14.3 µM
GI50 (HCC 2998): 1.25 µM
GI50 (CCRF-CEM): 0.341 µM
GI50 (OVCAR-3): 0.353 µM
GI50 (BT-549): 9.47 µM
GI50 (HCT-116): 0.43 µM
GI50 (IGROV-1): 0.917 µM
GI50 (COLO 205): 0.343 µM
GI50 (SF-268): 2.31 µM
GI50 (A498): 2.7 µM
inhibition of growth at 10 µM (K562 [3]): 74.5%
GI50 (SNB-19): 0.586 µM
GI50 (MDA-MB-231): 0.596 µM
GI50 (HOP-62): 0.8 µM
GI50 (A549): 2.65 µM
GI50 (EKVX): 0.734 µM
GI50 (RXF 393): 3.02 µM
GI50 (NCI-H522): 0.303 µM
GI50 (T47D): 0.857 µM
GI50 (U-251): 0.501 µM
GI50 (OVCAR-5): 3.52 µM
GI50 (UACC-62): 0.632 µM
GI50 (SNB-75): 0.245 µM
GI50 (SF-539): 0.445 µM
GI50 (SN12C): 0.635 µM
GI50 (SK-MEL-28): 2.51 µM
GI50 (SK-OV-3): 0.744 µM
GI50 (HT-29): 0.367 µM
GI50 (NCI-H460): 0.453 µM
GI50 (SK-MEL-2): 1.4 µM
GI50 (SK-MEL-5): 0.383 µM
GI50 (OVCAR-4): 1.84 µM
